ChEMBL document CHEMBL4219220, “Novel compounds that target lipoprotein lipase and mediate growth arrest in acute lymphoblastic leukemia” (Bioorg Med Chem Lett, 2018)
Activity calls are given as the source filed them. The rule behind the calls is not given here.

How the values were obtained:
REH [1] = assay: Antiproliferative activity in human REH cells assessed as inhibition of cell proliferation at 50 uM incubated for 72 hrs by CCK8 assay; assay type: functional
Method in brief: (§1)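 REH (Ph-negative, peripheral blood derived) and SupB15 (Ph-positive, bone marrow derived) B-ALL cells seeded at 50,000 cells/well in 96-well plates. Single test concentration of 50 μM (final) for 72 h, with untreated cells as controls. Proliferation read by CCK-8 (reagent 2 h at 37° C, absorbance 450 nm). Mean ± SEM, N = 3.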

SUP-B15 [2] = assay: Antiproliferative activity in human SUP-B15 cells assessed as inhibition of cell proliferation at 50 uM incubated for 72 hrs by CCK8 assay; assay type: functional, cell-based; method in brief: as §1
REH [3] = assay: Antiproliferative activity in human REH cells assessed as inhibition of cell proliferation incubated for 72 hrs by CCK8 assay; assay type: functional, cell-based
Method in brief: (§2)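 Dose-response in REH and SupB15 cells. Proliferation read by CCK-8 after 72 h of compound exposure (reagent 2 h at 37° C, absorbance 450 nm). IC50 taken from the dose-response curve.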

REH [4] = assay: Induction of cell death in human REH cells co-cultured with bone marrow stromal cells assessed as increase in cell death of phase dim cells buried underneath bone marrow stromal layer at 20 to 40 uM; assay type: functional, cell-based
Method in brief: (§3)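 REH leukemic cells in co-culture with bone marrow stromal cells. Two fractions were scored: suspended floaters (FL), and phase dim (PD) cells lying beneath the stromal layer. Read-outs were live cell population and cell death.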

Albumin = Albumin (Homo sapiens, UniProt P02768); assay: Binding affinity to serum albumin (unknown origin) at 1 to 100 uM; assay type: ADME; conditions: read-out: PB
REH [5] = assay: Induction of cell death in human REH cells co-cultured with bone marrow stromal cells assessed as reduction in live cell population of phase dim cells buried underneath bone marrow stromal layer at 20 to 40 uM; assay type: functional, cell-based; method in brief: as §3
SUP-B15 [6] = assay: Antiproliferative activity in human SUP-B15 cells assessed as inhibition of cell proliferation incubated for 72 hrs by CCK8 assay; assay type: functional, cell-based; conditions: SUP-B15, 72 h; method in brief: as §2
REH [7] = assay: Induction of cell death in human REH cells co-cultured with bone marrow stromal cells assessed as reduction in live cell population of suspended floater cells at 20 to 40 uM; assay type: functional, cell-based; method in brief: as §3
REH [8] = assay: Induction of cell death in human REH cells co-cultured with bone marrow stromal cells assessed as increase in cell death of suspended floater cells at 20 to 40 uM; assay type: functional, cell-based; method in brief: as §3

Chain of Albumin (P02768 whole entry): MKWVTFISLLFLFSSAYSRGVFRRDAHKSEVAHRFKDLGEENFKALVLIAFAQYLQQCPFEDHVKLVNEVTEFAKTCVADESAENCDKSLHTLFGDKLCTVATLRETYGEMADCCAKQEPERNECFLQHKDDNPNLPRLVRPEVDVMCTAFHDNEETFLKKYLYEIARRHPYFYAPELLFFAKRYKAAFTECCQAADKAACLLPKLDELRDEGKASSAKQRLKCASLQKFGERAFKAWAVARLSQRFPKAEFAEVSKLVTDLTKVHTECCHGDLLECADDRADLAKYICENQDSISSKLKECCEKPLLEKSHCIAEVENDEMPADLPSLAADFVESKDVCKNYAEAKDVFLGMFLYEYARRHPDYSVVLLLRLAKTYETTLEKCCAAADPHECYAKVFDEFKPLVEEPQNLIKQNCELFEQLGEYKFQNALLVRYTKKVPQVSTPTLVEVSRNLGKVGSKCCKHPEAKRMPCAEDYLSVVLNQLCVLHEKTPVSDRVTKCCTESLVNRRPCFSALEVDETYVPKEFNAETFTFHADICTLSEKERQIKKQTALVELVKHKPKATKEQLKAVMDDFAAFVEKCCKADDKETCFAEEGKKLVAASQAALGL

| Compound | inhibition (REH [1]) | inhibition (SUP-B15 [2]) | other results |
| --- | --- | --- | --- |
| CC1(C)C(C(=O)NCCCN2CCOCC2)C1c1ccc(F)cc1 (configuration not stated) | Active | inactive | – |
| CC1(C)C(C(=O)N2CCC3(CCCO3)CC2)C1c1ccc(F)cc1 (configuration not stated) | Active | inactive | – |
| CSCc1nc(CNC(=O)C2C(c3ccc(F)cc3)C2(C)C)no1 (configuration not stated) | Active | inactive | – |
| CC1(C)C(C(=O)NCC2CCC(C(=O)O)CC2)C1c1ccc(F)cc1 (configuration not stated) | Active | inactive | – |
| Cc1cnc(CNC(=O)C2C(c3ccc(F)cc3)C2(C)C)cn1 (configuration not stated) | Active | inactive | – |
| CN1CC2(CCC1=O)CCN(C(=O)C1C(c3ccc(F)cc3)C1(C)C)CC2 (configuration not stated) | Active | inactive | – |
| Cc1cccc(=O)n1CCCNC(=O)C1C(c2ccc(F)cc2)C1(C)C (configuration not stated) | Active | inactive | – |
| Cc1nc[nH]c1CCCCNC(=O)C1C(c2ccc(F)cc2)C1(C)C (configuration not stated) | Active | inactive | – |
| Cc1cc(CNC(=O)C2C(c3ccc(F)cc3)C2(C)C)ccn1 (configuration not stated) | Active | inactive | – |
| Cc1cccnc1CN1CCN(C(=O)C2C(c3ccc(F)cc3)C2(C)C)CC1 (configuration not stated) | Active | inactive | – |
| CSc1ncc(CNC(=O)C2C(c3ccc(F)cc3)C2(C)C)n1C (configuration not stated) | Active | inactive | – |
| CC1(C)C(C(=O)N2CCN(c3cnccn3)CC2)C1c1ccc(F)cc1 (configuration not stated) | Active | inactive | – |
| CCc1c(C)nn(CCNC(=O)C2C(c3ccc(F)cc3)C2(C)C)c1C (configuration not stated) | – | Active | IC50 (REH [3]): 16.5 µM; Activity (REH [4]): Active; inhibition at 50 µM (REH [1]): > 50%; fraction unbound at up to 100 µM (Albumin): > 0.95; Activity (REH [5]): Active; IC50 (SUP-B15 [6]): 44.7 µM; Activity (REH [7]): Active; Activity (REH [8]): Active |
| CC1(C)C(C(=O)N2CC(c3cccnc3)C2)C1c1ccc(F)cc1 (configuration not stated) | Active | inactive | – |
| Cc1nccn1-c1ccccc1CNC(=O)C1C(c2ccc(F)cc2)C1(C)C (configuration not stated) | Active | inactive | – |
| CC1C=NN=C1C(C)NC(=O)C1C(c2ccc(F)cc2)C1(C)C (configuration not stated) | Active | inactive | – |
| COCc1cc(CNC(=O)C2C(c3ccc(F)cc3)C2(C)C)n[nH]1 (configuration not stated) | Active | inactive | – |
| CC1(C)C(C(=O)NCCNc2cccnc2)C1c1ccc(F)cc1 (configuration not stated) | Active | inactive | – |
| CC1(C)C(C(=O)NCCCc2cnc(N)s2)C1c1ccc(F)cc1 (configuration not stated) | Active | inactive | – |
| CC1(C)C(C(=O)NCc2noc(-c3ccco3)n2)C1c1ccc(F)cc1 (configuration not stated) | Active | inactive | – |
